Measurements published in ChEMBL document CHEMBL4513216, “Probing the Open Global Health Chemical Diversity Library for Multistage-Active Starting Points for Next-Generation Antimalarials” (ACS Infect Dis, 2020).

Experiment: Toxicity liver stage against HepG2, at 10uM
Assay type: cell-based
Design: test concentration 10 uM, cell line HepG2-A16-CD81EGFP
Conditions: human, HepG2-A16-CD81EGFP cells; read-out: INHIBITION
Method in brief: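 Uninfected HepG2-A16-CD81EGFP cells, 3 × 10^3 per well, 1536-well, plated on prespotted compound at 10 μM final, parasite-free screening media added to match infected plates; puromycin 10 μM positive, DMSO 0.5% negative; run in parallel with 48 h PbLuc assay at 37 °C, 5% CO2; viability by CellTiter-Glo luminescence, normalized to controls.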

Row | SMILES | cytotoxicity at 10 µM [%]
1 | COCCOc1ccnc(-c2noc([C@@H]3CCCN3CC(C)C)n2)c1 | -8.64
2 | CCNC(=O)N1CC[C@@H](CC(=O)O)[C@@H](CC2=NCCc3ccccc32)C1 | 2.7
3 | COc1ccc(CN2CC(O)CN(C(=O)OCC(C)(C)C)CC2=O)cc1 (stereo not drawn) | 2.55
4 | O=C(CCn1ccc(=O)[nH]c1=O)N1CCC(Oc2ncccc2Cl)CC1 | 1.71
5 | Cc1oncc1C(=O)N1CC2CC1(C(=O)N1CCCC1)C2 | 4.91
6 | CO[C@H]1CCN(C(=O)c2cc(C)on2)[C@H]1Cc1ccncc1 | 1.2
7 | O=C(CC1CC1)N1C[C@@H]2CN(c3ccccc3)C(=O)[C@@H]2C1 | -1.48
8 | c1cc(CN2CCc3nc(N4CCOCC4)nc(NC4CC4)c3C2)co1 | 12
9 | CN(C)C(=O)CN1C[C@H]2CCN(C(=O)c3ccncc3)CC[C@H]2S1(=O)=O | -1.55
10 | CCn1ncc2c1C(COC)CN(Cc1nccs1)C2 (stereo not drawn) | 9.41
11 | CNC(=O)[C@H]1C[C@@H]2CN(C(=O)c3ccoc3)C[C@@H]2N1S(C)(=O)=O | -3.88
12 | O=c1[nH]nc2c(S(=O)(=O)N3CCCCCC3)cccn12 | 2.1
13 | Cc1n[nH]c(C)c1CCC(=O)N1CCC(O)(CN2CCN(C)CC2)C1 (stereo not drawn) | -6.13
14 | Oc1cc(-c2ccsc2)nc(C2CCN(Cc3ccncc3)CC2)n1 | -7.7
15 | Cc1cncnc1C1CCN(C(=O)CN(C)C)CC1 | -7.91
16 | Cn1cc(CN2CCCC(c3nc(O)cc(-c4cccs4)n3)C2)cn1 (stereo not drawn) | -5.89
17 | Cc1ccc(CNC(C)c2cc(F)ccc2N2CCN(C)CC2)o1 (stereo not drawn) | 0.513
18 | Cn1nc2c(cc1=O)CN(CC1CCCCO1)CC2 (stereo not drawn) | 2.58
19 | COc1ccc(-n2cc(CNC(=O)c3ccccn3)nn2)cc1 | -4.05
20 | CCC(CC)(CCCNC(=O)c1c(C)noc1C)C1OCCO1 | 1.98
21 | COc1c(C2CCCN2c2ncnc3c2cnn3C)c(C)nn1C (stereo not drawn) | 1.95
22 | Cc1nc(C)c(C(C)NCc2c(C)nn(C)c2N(C)C)s1 (stereo not drawn) | -4.96
23 | CC1(NC(=O)CC2CCc3ccccc32)CCOCC1 (stereo not drawn) | 0.995

Row | SMILES | cytotoxicity at 10 µM [%]
24 | O=c1ccc(S(=O)(=O)N2CCCC2)cn1CC1CCCCO1 (stereo not drawn) | -0.983
25 | O=C(C1CC(c2ccccc2)=NO1)N1CCCCc2ccccc21 (stereo not drawn) | 3.17
26 | CCc1nnc2n1CCN(C(=O)C(C)Oc1cccc(C#N)c1)C2 (stereo not drawn) | 0.855
27 | CC(=O)NCCCNC(=O)N1CCN(c2cc(F)ccc2F)CC1 | -5.14
28 | COc1ccccc1OCc1nc2cc3c(cc2c(=O)o1)OCCCO3 | 1.37
29 | O=C(NCC1CCC1)c1ccc(-n2ccnc2)nn1 | 2.18
30 | CCCn1nnnc1CSc1nccn1CC | -5.15
31 | COc1cccc(CSc2nnc(C)n2CC(N)=O)c1 | 3.59
32 | O=C(c1ccoc1)N1CCC(NCc2ccccc2-n2ccnc2)CC1 | 5.89
33 | CNC(=O)C1CCN(C(=O)NCc2ccc(C)n2C)CC1 | -1.81
34 | CCC(C)(CNC(=O)Nc1nncs1)N1CCOCC1 (stereo not drawn) | -7.98
35 | Cc1nc(CN2CCN(C(=O)c3ccc(=O)n(C)c3)CC2)cs1 | -2.95
36 | CCCc1cc(NCCn2cccn2)n2ncnc2n1 | 5.28
37 | CCN1CCOC(CNCc2ccc(OC)c(F)c2)C1 (stereo not drawn) | 1.79
38 | CNC(=O)CCN1CCN(C(C)c2ccc(Cl)cc2)CC1 (stereo not drawn) | -0.82
39 | CCOC(=O)NC(CNC(=O)c1cc(Cl)ccn1)CC(C)C (stereo not drawn) | 5.38
40 | Cc1ccc(CN(C)C(=O)CN2CCCC2c2cnn(C)c2)o1 (stereo not drawn) | -1.69
41 | CCC(COC)NC(=O)N1CCC(n2ccc(C(F)(F)F)n2)CC1 (stereo not drawn) | -12
42 | CCOC(=O)NCCC(=O)NC(C)(C)c1ccc2c(c1)OCCO2 | -0.418
43 | O=C(NCc1csc2ccccc12)NCC1(O)CCSC1 (stereo not drawn) | 3.19
44 | c1ccc(N2CCC(NCCc3ccc(-n4cccn4)cc3)CC2)nc1 | 21.1
45 | Cn1cnnc1-c1cncc(NCc2cccc3c2OC(C)(C)C3)c1 | 7.84
46 | O=C(C1CCN(c2ccnc3ccc(Br)cc23)CC1)N1CCOCC1 | 15.6

Row | SMILES | cytotoxicity at 10 µM [%]
47 | Cn1ccc(C(=O)NCCOc2ccc3c(c2)CCC3)cc1=O | 3.68
48 | Cc1csc(CNc2cnn(CC(C)C)c2)n1 | -6.63
49 | CCc1nc(C(=O)N2CC(C)CN(C)c3ccccc32)c[nH]1 (stereo not drawn) | -3.47
50 | CCCn1nnnc1COc1cc(OC)ccc1C(N)=O | -4.42
51 | CNS(=O)(=O)c1cc(C(=O)N(C)Cc2sccc2C)c(C)o1 | -8.43
52 | COCCCn1ccc(NS(=O)(=O)c2cc(C)c(F)cc2F)n1 | 20.1
53 | CCC(C)(NCc1nc(C)c(C)o1)c1nccs1 (stereo not drawn) | -2.05
54 | Cc1noc(C)c1CC(=O)N1CCCC(n2ccnc2C)C1 (stereo not drawn) | -4.49
55 | COc1ccccc1OC(C)CNC(=O)c1cnc[nH]1 (stereo not drawn) | 1.57
56 | CCn1ncc2c1NC(=O)C(C#N)C21CCCC1 (stereo not drawn) | -0.242
57 | CC(C)N1Cc2cccc(NCC(=O)N(C)C3CCCCC3)c2C1 | 4.83
58 | FC(F)(F)C1CCCn2c(CNCc3ccsc3)nnc21 (stereo not drawn) | 16.5
59 | COC1CCN(C(=O)c2c(Cl)c3ccccc3n2C)CC1 | 4.39
60 | CC(=O)Nc1nc(CN2CCCCC2Cn2cccn2)cs1 (stereo not drawn) | -6.7
61 | Cc1oncc1C(=O)N1CCC2(CC1)C(c1cnn(C)c1)CC(=O)N2C (stereo not drawn) | -75.6
62 | N#Cc1ccc(Nc2nc3c(s2)C(=O)CN(CC2CC2)C3)cc1 | -5.28
63 | COC[C@@]12CC[C@@H](N3CCOCC3)C[C@H]1CCN(c1cnccn1)C2 | 4.76
64 | Cn1nnnc1SCCNC(=O)c1cccc2ccnn12 | -59.1
65 | Cc1ncsc1CCn1ccnc1-c1cc2n(n1)CCCNC2 | -0.434
66 | CCO[C@H]1COC[C@@H]1NC(=O)CCc1nc(-c2ccccc2)no1 | 15.8
67 | Cc1nc(C(=O)NCCS(=O)(=O)N2CCCC2)cs1 | 13.4
68 | CCC(=O)Nc1cc(Cl)ccc1C(=O)N(C)Cc1noc(CC)n1 | 7.1
69 | Cc1ncsc1C(=O)N1CCCC(c2nccn2Cc2cscn2)C1 (stereo not drawn) | -0.0612

Row | SMILES | cytotoxicity at 10 µM [%]
70 | CCC(CO)N(Cc1ccco1)C(=O)c1ccccc1NC (stereo not drawn) | 2.1
71 | CCN(Cc1cc(F)c(OC)c(Cl)c1)Cc1noc(CC(C)C)n1 | -2.84
72 | Cn1ccnc1C1CCN(CCC2CCOC2)CC1 (stereo not drawn) | -4.06
73 | N#Cc1ccccc1CN1CCC(c2nccn2CC(N)=O)CC1 | -8.61
74 | CCC(NC(=O)CC1CCN(CC)CC1)c1cn2cccnc2n1 (stereo not drawn) | 2.46
75 | COc1ccc(-c2c[nH]c(C3CC(=O)N(CC(C)C)C3)n2)cc1 (stereo not drawn) | 5.35
76 | CCc1ccccc1NC(=O)c1cccc(N(C)S(C)(=O)=O)c1C | -4.68
77 | Cc1cc(C2CCC2)nc(N(C)Cc2cnccn2)n1 | -1.86
78 | CC(C)n1cnnc1Cn1c(=O)ccc2ccccc21 | 5.62
79 | COCCc1noc(CN2CCC3(CCCO3)CCC2=O)n1 (stereo not drawn) | 5.35
80 | COCC1CCCCN1C(=O)c1cc(-c2cccc(OC)c2)n[nH]1 (stereo not drawn) | 9.34
81 | O=C1CCC2(CCN(Cc3cc(F)ccc3Cl)CC2)CN1C1CCCC1 | 53.1
82 | CCCc1nc(C(C)(C)NC(=O)C2CC(=O)N(C3CCCC3)C2)no1 (stereo not drawn) | -0.734
83 | CC(C)c1n[nH]c(C2CN(C(=O)CCc3cscn3)CCO2)n1 (stereo not drawn) | -1.51
84 | Cc1ncsc1C(=O)N(C)Cc1ccccc1 | -6.92
85 | Cc1nc(CN2CCCC(NCc3cccc(C(N)=O)c3)C2)no1 (stereo not drawn) | -14.5
86 | CC1CN(Cc2ccc(-n3cccn3)cc2)CCO1 (stereo not drawn) | -7.18
87 | Cc1ccc(-c2nc(CN3CCCC3Cn3cncn3)cs2)o1 (stereo not drawn) | -7.88
88 | CCc1cnc(CN2CCC(N(Cc3noc(CC)n3)C(C)=O)C2)o1 (stereo not drawn) | -4.17
89 | CC(NC(=O)NCCn1ccnc1)c1ccc2c(c1)CCC(=O)N2 (stereo not drawn) | -18.1
90 | CCN1CCN(c2ccc(CNC(=O)c3cnn(C)c3C)cn2)CC1 | -11.1
91 | COc1ccc(C2CCCN2C(=O)Nc2ccc(OC)nc2)cc1 (stereo not drawn) | 2.58
92 | CCNC(=O)N1CCN(C(=O)c2cc(Cl)cc3cccnc23)CC1 | -9.62

Row | SMILES | cytotoxicity at 10 µM [%]
93 | CC(NC(=O)NCCCN(C)S(C)(=O)=O)c1cccc(Cl)c1 (stereo not drawn) | 3.44
94 | Cc1cn2nc(N3CCCC3Cn3nc(C)cc3C)sc2n1 (stereo not drawn) | -1.32
95 | COc1ccc(CN2CCCC(Cn3nc(C)nc3C)C2)cc1F (stereo not drawn) | -0.409
96 | CN(Cc1ccco1)C(=O)CN1CCCCC1Cn1cccn1 (stereo not drawn) | 2.91
97 | CC(C)NC(=O)c1sc2ccccc2c1C1CCC(CN)CC1 (stereo not drawn) | -3.28
98 | CN1CC(=O)N(c2cccc(F)c2)CC12CCN(Cc1cncn1C)C2 (stereo not drawn) | -0.791
99 | Cc1ncnc2c1CCN(c1ccccn1)CC2 | -157
100 | CC(C)NC(=O)C1CN(Cc2ccc(F)cc2)CC12CCOCC2 (stereo not drawn) | 3.86
101 | O=C(Nc1cccnc1)[C@H]1CN(Cc2nccs2)C[C@H]2OCC[C@@H]12 | 2.88
102 | Cc1noc(C)c1-c1nc(C2CCCNC2)ccc1CO (stereo not drawn) | -21.3
103 | O=C(c1ncccn1)N1C[C@H]2CCC[C@@]2(COc2ccccn2)C1 | 5.29
104 | Cc1nc(C)n(CC2CN(Cc3ccncc3)Cc3nccn3C2)n1 (stereo not drawn) | -142
105 | CN1CCC(c2nc3ccc(-c4ccccc4)cn3n2)CC1 | -5.29
106 | c1c[nH]c(CN2CCC3(CC2)COCCN(CCN2CCCC2)C3)c1 | -3.86
107 | c1cnc(N2CCC3(COCCN(CC4CCOCC4)C3)C2)nc1 (stereo not drawn) | -1.56
108 | CC(C)CN1CCc2c(CN(C)Cc3ccco3)cncc2C1 | 8.1
109 | CN(C)Cc1cn2c(n1)CN(C(=O)Cc1ccsc1)CC2 | -136
110 | O=C1Nc2ccccc2C12CCN(c1nccs1)CC2 | -0.449
111 | c1cnc2[nH]c(C3CCCNC3)c(CN3CCCOCC3)c2c1 (stereo not drawn) | -1.43
112 | CN1C(=O)[C@@H]2CC[C@H]1CN(c1ncnc3ccsc13)C2 | 0.636
113 | c1ccc(OC2C[C@@H]3CN(Cc4cnccn4)C[C@@H]3C2)cc1 (stereo partly drawn) | -5.92
